Drawing on ChEMBL document CHEMBL1154578, “Aminosterols from the dogfish shark Squalus acanthias” (2000), this text covers MIC for 8 molecules.

In brackets after ≈: the same amount, converted by molar mass.

Holding throughout (assay type): functional
One test has as its system Staphylococcus aureus. The test can be described thus: Antimicrobial activity against Staphylococcus aureus ATCC 29218. The conditions noted are these: ATCC 29213, in the assay text read “ATCC 29213” for “ATCC 29218”. In a few lines:
(§1)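 Broth microdilution MIC: log-phase microbes at (0.9-1.1) × 10⁵ cfu/mL in 0.5× trypticase soy broth, exposed to increasing amounts of aminosterol in microtiter plates, incubated at 37 °C for 18-24 h. Aminosterol starting solutions at 2 mg/mL in 250 mM sodium acetate, pH 6.6.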

Another test deals with Escherichia coli. The test can be described thus: Antimicrobial activity against Escherichia coli ATCC 25922. In a few lines:
as §1

A further test deals with Pseudomonas aeruginosa. Nature of the test: Antimicrobial activity against Pseudomonas aeruginosa ATCC 27853. In outline: as §1
The test system of the next test is Candida albicans. Nature of the test: Antimicrobial activity against Candida albicans ATCC 90028. In outline: as §1

With `C=C(C)C(=O)CC[C@@H](C)[C@H]1CC[C@H]2[C@@H]3[C@H](O)C[C@H]4C[C@@H](NCCCNCCCCN)CC[C@]4(C)[C@H]3CC[C@]12C`, the MIC amounted to 2 µg/mL (≈ 3.68 µM) with Staphylococcus aureus, 16 µg/mL (≈ 29.4 µM) against Escherichia coli, 16 µg/mL (≈ 29.4 µM) in the test with Pseudomonas aeruginosa and 2 µg/mL (≈ 3.68 µM) against Candida albicans.
As for `CC(COS(=O)(=O)O)C(=O)CC[C@@H](C)[C@H]1CC[C@H]2[C@@H]3[C@H](O)C[C@H]4C[C@@H](NCCCNCCCCN)CC[C@]4(C)[C@H]3CC[C@]12C` (some centres not stated), the MIC in the test with Staphylococcus aureus is 8 µg/mL (≈ 12.5 µM); against Escherichia coli, 128 µg/mL (≈ 199 µM); in the test on Pseudomonas aeruginosa it was 128 µg/mL (≈ 199 µM); in the test on Candida albicans, 32 µg/mL (≈ 49.8 µM).
For `CC(COS(=O)(=O)O)[C@H](O)CC[C@@H](C)[C@H]1CC[C@H]2[C@@H]3[C@H](O)C[C@H]4C[C@@H](NCCCNCCCCN)CC[C@]4(C)[C@H]3CC[C@]12C` (some centres not stated), the MIC amounted to 4 µg/mL (≈ 6.21 µM) with Staphylococcus aureus, 128 µg/mL (≈ 199 µM) with Escherichia coli, 32 µg/mL (≈ 49.7 µM) against Pseudomonas aeruginosa and 16 µg/mL (≈ 24.8 µM) in the test on Candida albicans.
Taken in the same sequence, the figures for `CC(CSCC(N)C(=O)O)C(=O)CC[C@@H](C)[C@H]1CC[C@H]2[C@@H]3[C@H](O)C[C@H]4C[C@@H](NCCCNCCCCN)CC[C@]4(C)[C@H]3CC[C@]12C` (some centres not stated) were 8 µg/mL (≈ 12 µM), 256 µg/mL (≈ 385 µM), 256 µg/mL (≈ 385 µM) and 128 µg/mL (≈ 192 µM).
Turning to `CC(C)[C@](CO)(CC[C@@H](C)[C@H]1CC[C@H]2[C@@H]3[C@H](O)C[C@H]4C[C@@H](NCCCNCCCCN)CC[C@]4(C)[C@H]3CC[C@]12C)OS(=O)(=O)O`, the MIC against Staphylococcus aureus is 2 µg/mL (≈ 3.04 µM); with Escherichia coli it was 8 µg/mL (≈ 12.2 µM); against Pseudomonas aeruginosa, 16 µg/mL (≈ 24.3 µM); with Candida albicans, 32 µg/mL (≈ 48.6 µM).
The like results for `CC(C)[C@@H](CC[C@@H](C)[C@H]1CC[C@H]2[C@@H]3[C@H](O)C[C@H]4C[C@@H](NCCCNCCCCN)CC[C@]4(C)[C@H]3C[C@H](O)[C@]12C)OS(=O)(=O)O` were, in that order, 8 µg/mL (≈ 12.4 µM), 16 µg/mL (≈ 24.8 µM), 16 µg/mL (≈ 24.8 µM) and 32 µg/mL (≈ 49.7 µM).
The like results for `CC(C)[C@@H](CC[C@@H](C)[C@H]1CC[C@H]2[C@@H]3[C@H](O)C[C@H]4C[C@@H](NCCCNCCCCN)CC[C@]4(C)[C@H]3CC[C@]12C)OS(=O)(=O)O` [SQUALAMINE] were, in that order, 1 µg/mL (≈ 1.59 µM), 4 µg/mL (≈ 6.37 µM), 16 µg/mL (≈ 25.5 µM) and 16 µg/mL (≈ 25.5 µM).
The like results for `CC(C)[C@@H](CC[C@@H](C)[C@H]1CC[C@H]2[C@@H]3[C@H](O)C[C@H]4C[C@@H](NCCCNCCCCNCCCN)CC[C@]4(C)[C@H]3CC[C@]12C)OS(=O)(=O)O` [TRODUSQUEMINE] were, in that order, 1 µg/mL (≈ 1.46 µM), 1 µg/mL (≈ 1.46 µM), 4 µg/mL (≈ 5.84 µM) and 4 µg/mL (≈ 5.84 µM).

The MIC is the lowest concentration that inhibits growth of the organism.
